Results: ChEMBL document CHEMBL4346684, “Synthesis and structure-bactericidal activity relationships of non-ketolides: 9-Oxime clarithromycin 11,12-cyclic carbonate featured with three-to eight-atom-length spacers at 3-OH” (Eur J Med Chem, 2019)
≈ marks a conversion by molar mass, not a printed value.

Legend:
Type in all cases: functional
Staphylococcus aureus [1] = assay: Antimicrobial activity against inducibly erythromycin resistant Staphylococcus aureus PU64 expressing i-ermA incubated in CAMHB medium for 20 hrs by two-fold microbroth dilution method; conditions: PU64, 20 h
Outline: (§1)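 Purified fresh Staphylococcus isolate at about 5×10^5 CFU/ml final in CAMHB, 35 °C for 20 h. […] Each run included ATCC strains and reference antibiotics as QC, plus an antibiotic-free growth control.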

Streptococcus pneumoniae [2] = assay: Antimicrobial activity against erythromycin-susceptible Streptococcus pneumoniae ATCC 49619 incubated in CAMHB medium for 20 to 24 hrs by two-fold microbroth dilution method
Staphylococcus aureus [3] = assay: Antimicrobial activity against erythromycin-susceptible Staphylococcus aureus ATCC 29213 incubated in CAMHB medium for 20 hrs by two-fold microbroth dilution method; conditions: ATCC 29213, 20 h
Outline: (§2)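 Clinical isolates and ATCC strains, purified by plate activation and used fresh; inoculum about 5×10^5 CFU/ml final. Grown in CAMHB at 35 °C for 20 h.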

Streptococcus pyogenes [4] = assay: Antimicrobial activity against constitutively erythromycin resistant Streptococcus pyogenes A2 expressing c-erm incubated in CAMHB medium for 20 to 24 hrs by two-fold microbroth dilution method
Outline: (§3)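 Purified fresh Streptococcus isolate at about 5×10^5 CFU/ml final in CAMHB with 5% horse serum, 35 °C for 20–24 h. […] Each run included ATCC strains and reference antibiotics as QC, plus an antibiotic-free growth control.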

[5] = tested on: Staphylococcus epidermidis; assay: Antimicrobial activity against Staphylococcus epidermidis E1 incubated in CAMHB medium for 20 hrs by two-fold microbroth dilution method; conditions: E1, 20 h; outline: as §2
Streptococcus pneumoniae [6] = assay: Antimicrobial activity against mef-encoded erythromycin resistant Streptococcus pneumoniae PU09 incubated in CAMHB medium for 20 to 24 hrs by two-fold microbroth dilution method
Streptococcus pneumoniae [7] = assay: Antimicrobial activity against constitutively erythromycin resistant Streptococcus pneumoniae PU27 expressing c-erm incubated in CAMHB medium for 20 to 24 hrs by two-fold microbroth dilution method; outline: as §3
Staphylococcus aureus [8] = assay: Antimicrobial activity against constitutively erythromycin resistant Staphylococcus aureus PU20 expressing c-ermC incubated in CAMHB medium for 20 hrs by two-fold microbroth dilution method; conditions: PU20, 20 h; outline: as §1
Staphylococcus aureus [9] = assay: Antimicrobial activity against inducibly erythromycin-resistant Staphylococcus aureus PU32 expressing i-ermA incubated in CAMHB medium for 20 hrs by two-fold microbroth dilution method; conditions: PU32, 20 h; outline: as §1
Streptococcus pyogenes [10] = assay: Antimicrobial activity against erythromycin-susceptible Streptococcus pyogenes A3 incubated in CAMHB medium for 20 to 24 hrs by two-fold microbroth dilution method
Haemophilus influenzae [11] = assay: Antimicrobial activity against azithromycin-susceptible Haemophilus influenzae ATCC 49247 incubated in HTM broth medium for 20 to 24 hrs by two-fold microbroth dilution method
Haemophilus influenzae [12] = assay: Bactericidal activity against azithromycin-susceptible Haemophilus influenzae ATCC 49247 assessed as reduction in colony formation incubated in HTM broth medium for 20 to 24 hrs followed by 24 hrs subculturing in the medium without test compound
Streptococcus pneumoniae [13] = assay: Bactericidal activity against mef-encoded erythromycin resistant Streptococcus pneumoniae PU09 assessed as reduction in colony formation incubated in CAMHB medium for 20 to 24 hrs followed by 24 hrs subculturing in the medium without test compound
Streptococcus pneumoniae [14] = assay: Bactericidal activity against erythromycin-susceptible Streptococcus pneumoniae ATCC 49619 assessed as reduction in colony formation incubated in CAMHB medium for 20 to 24 hrs followed by 24 hrs subculturing in the medium without test compound
Haemophilus influenzae [15] = assay: Ratio of MBC to MIC for azithromycin-susceptible Haemophilus influenzae ATCC 49247
Streptococcus pneumoniae [16] = assay: Ratio of MBC to MIC for erythromycin-susceptible Streptococcus pneumoniae ATCC 49619
Streptococcus pneumoniae [17] = assay: Ratio of MBC to MIC for mef-encoded erythromycin resistant Streptococcus pneumoniae PU09
Staphylococcus aureus [18] = assay: Bactericidal activity against constitutively erythromycin resistant and methicillin-resistant Staphylococcus aureus PU20 expressing c-ermC assessed as reduction in colony formation incubated in CAMHB medium for 20 hrs followed by 24 hrs subculturing in the medium without test compound
Streptococcus pyogenes [19] = assay: Ratio of MBC to MIC for inducibly erythromycin resistant Streptococcus pyogenes 01-968 expressing i-ermA
Streptococcus pyogenes [20] = assay: Antimicrobial activity against inducibly erythromycin resistant Streptococcus pyogenes 01-968 expressing i-ermA incubated in CAMHB medium for 20 to 24 hrs by two-fold microbroth dilution method
Staphylococcus aureus [21] = assay: Antimicrobial activity against constitutively erythromycin resistant and methicillin resistant Staphylococcus aureus PU20 expressing c-ermC incubated in CAMHB medium for 20 hrs by two-fold microbroth dilution method; conditions: PU20, 20 h
Outline: (§4)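 Purified fresh Staphylococcus isolate at about 5×10^5 CFU/ml final in CAMHB, 35 °C for 20 h. Each run included ATCC strains and reference antibiotics as QC, plus an antibiotic-free growth control.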

Streptococcus pyogenes [22] = assay: Bactericidal activity against inducibly erythromycin resistant Streptococcus pyogenes 01-968 expressing i-ermA assessed as reduction in colony formation incubated in CAMHB medium for 20 to 24 hrs followed by 24 hrs subculturing in the medium without test compound
Staphylococcus aureus [23] = assay: Bactericidal activity against inducibly erythromycin-resistant and methicillin resistant Staphylococcus aureus PU32 expressing i-ermA assessed as reduction in colony formation incubated in CAMHB medium for 20 hrs followed by 24 hrs subculturing in the medium without test compound
Staphylococcus aureus [24] = assay: Antimicrobial activity against inducibly erythromycin-resistant and methicillin resistant Staphylococcus aureus PU32 expressing i-ermA incubated in CAMHB medium for 20 hrs by two-fold microbroth dilution method; conditions: PU32, 20 h; outline: as §4

| SMILES | MIC (Staphylococcus aureus [1]) [µg/mL] | MIC (Streptococcus pneumoniae [2]) [µg/mL] | MIC (Staphylococcus aureus [3]) [µg/mL] | MIC (Streptococcus pyogenes [4]) [µg/mL] | MIC [5] [µg/mL] | MIC (Streptococcus pneumoniae [6]) [µg/mL] | MIC (Streptococcus pneumoniae [7]) [µg/mL] | MIC (Staphylococcus aureus [8]) [µg/mL] | MIC (Staphylococcus aureus [9]) [µg/mL] | MIC (Streptococcus pyogenes [10]) [µg/mL] | MIC (Haemophilus influenzae [11]) [µg/mL] | MBC (Haemophilus influenzae [12]) [µg/mL] | MBC (Streptococcus pneumoniae [13]) [µg/mL] | MBC (Streptococcus pneumoniae [14]) [µg/mL] | Ratio (Haemophilus influenzae [15]) | Ratio (Streptococcus pneumoniae [16]) | other results |
| --- | --- | --- | --- | --- | --- | --- | --- | --- | --- | --- | --- | --- | --- | --- | --- | --- | --- |
| C=CCO/N=C1\[C@H](C)C[C@@](C)(OC)[C@H](O[C@@H]2O[C@H](C)C[C@H](N(C)C)[C@H]2O)[C@@H](C)[C@H](OCC#Cc2cncnc2)[C@@H](C)C(=O)O[C@H](CC)[C@@]2(C)OC(=O)O[C@@H]2[C@H]1C | 256 (≈ 325 µM) | 4 (≈ 5.08 µM) | 64 (≈ 81.3 µM) | 64 (≈ 81.3 µM) | 256 (≈ 325 µM) | 4 (≈ 5.08 µM) | 64 (≈ 81.3 µM) | 256 (≈ 325 µM) | 128 (≈ 163 µM) | 4 (≈ 5.08 µM) | – | – | – | – | – | – | – |
| C=CCO/N=C1\[C@H](C)C[C@@](C)(OC)[C@H](O[C@@H]2O[C@H](C)C[C@H](N(C)C)[C@H]2O)[C@@H](C)[C@H](OCC#Cc2cncc(C#N)c2)[C@@H](C)C(=O)O[C@H](CC)[C@@]2(C)OC(=O)O[C@@H]2[C@H]1C | 128 (≈ 158 µM) | 4 (≈ 4.93 µM) | 64 (≈ 78.9 µM) | 128 (≈ 158 µM) | 256 (≈ 316 µM) | 8 (≈ 9.86 µM) | 64 (≈ 78.9 µM) | 128 (≈ 158 µM) | 128 (≈ 158 µM) | 4 (≈ 4.93 µM) | – | – | – | – | – | – | – |
| C=CCO/N=C1\[C@H](C)C[C@@](C)(OC)[C@H](O[C@@H]2O[C@H](C)C[C@H](N(C)C)[C@H]2O)[C@@H](C)[C@H](OCC#Cc2ccc(N)cn2)[C@@H](C)C(=O)O[C@H](CC)[C@@]2(C)OC(=O)O[C@@H]2[C@H]1C | > 256 | 4 (≈ 4.99 µM) | 64 (≈ 79.9 µM) | 128 (≈ 160 µM) | > 256 | 8 (≈ 9.99 µM) | 64 (≈ 79.9 µM) | > 256 | 128 (≈ 160 µM) | 4 (≈ 4.99 µM) | – | – | – | – | – | – | – |
| CC[C@H]1OC(=O)[C@H](C)[C@@H](OC(=O)NCCCc2cncc(N)c2)[C@H](C)[C@@H](O[C@@H]2O[C@H](C)C[C@H](N(C)C)[C@H]2O)[C@](C)(OC)C[C@@H](C)/C(=N\OC)[C@H](C)[C@H]2OC(=O)O[C@@]21C | – | 0.25 (≈ 0.304 µM) | – | – | – | 4 (≈ 4.87 µM) | – | – | – | – | 256 (≈ 311 µM) | 256 (≈ 311 µM) | 8 (≈ 9.73 µM) | 0.5 (≈ 0.608 µM) | 1 | 2 | – |
| C=CCO/N=C1\[C@H](C)C[C@@](C)(OC)[C@H](O[C@@H]2O[C@H](C)C[C@H](N(C)C)[C@H]2O)[C@@H](C)[C@H](OCC#Cc2ccnc(N)c2)[C@@H](C)C(=O)O[C@H](CC)[C@@]2(C)OC(=O)O[C@@H]2[C@H]1C | 256 (≈ 320 µM) | 4 (≈ 4.99 µM) | 64 (≈ 79.9 µM) | 128 (≈ 160 µM) | 256 (≈ 320 µM) | 8 (≈ 9.99 µM) | 64 (≈ 79.9 µM) | 256 (≈ 320 µM) | 256 (≈ 320 µM) | 4 (≈ 4.99 µM) | – | – | – | – | – | – | – |
| CC[C@H]1OC(=O)[C@H](C)[C@@H](OC(=O)CCNCCCc2ccc3c(c2)c(=O)c(C(=O)O)cn3C2CC2)[C@H](C)[C@@H](O[C@@H]2O[C@H](C)C[C@H](N(C)C)[C@H]2O)[C@](C)(OC)C[C@@H](C)/C(=N\OC)[C@H](C)[C@H]2OC(=O)O[C@@]21C | – | 0.5 (≈ 0.508 µM) | – | – | – | 4 (≈ 4.06 µM) | – | – | – | – | 128 (≈ 130 µM) | 256 (≈ 260 µM) | 4 (≈ 4.06 µM) | 1 (≈ 1.02 µM) | 2 | 2 | Ratio (Streptococcus pneumoniae [17]): 1; MBC (Staphylococcus aureus [18]): > 256 µg/mL; Ratio (Streptococcus pyogenes [19]): 1; MIC (Streptococcus pyogenes [20]): 32 µg/mL (≈ 32.5 µM); MIC (Staphylococcus aureus [21]): 128 µg/mL (≈ 130 µM); MBC (Streptococcus pyogenes [22]): 32 µg/mL (≈ 32.5 µM); MBC (Staphylococcus aureus [23]): > 256 µg/mL; MIC (Staphylococcus aureus [24]): 128 µg/mL (≈ 130 µM) |
| CC[C@H]1OC(=O)[C@H](C)[C@@H](OC(=O)CCNC/C=C/c2cccnc2)[C@H](C)[C@@H](O[C@@H]2O[C@H](C)C[C@H](N(C)C)[C@H]2O)[C@](C)(OC)C[C@@H](C)/C(=N\OC)[C@H](C)[C@H]2OC(=O)O[C@@]21C | – | 1 (≈ 1.2 µM) | – | – | – | 2 (≈ 2.4 µM) | – | – | – | – | 256 (≈ 307 µM) | 256 (≈ 307 µM) | 2 (≈ 2.4 µM) | 2 (≈ 2.4 µM) | 1 | 2 | Ratio (Streptococcus pneumoniae [17]): 1; Ratio (Streptococcus pyogenes [19]): >8; MIC (Streptococcus pyogenes [20]): 8 µg/mL (≈ 9.6 µM); MIC (Staphylococcus aureus [21]): > 256 µg/mL; MBC (Streptococcus pyogenes [22]): > 64 µg/mL; MBC (Staphylococcus aureus [23]): > 256 µg/mL; MIC (Staphylococcus aureus [24]): 128 µg/mL (≈ 154 µM) |
